Experiment [1] in a line: HUVEC growth inhibition – cell-based, human, primary screen (AID 575;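 active = viability at or below 30% in both replicate assays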;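 also: 100% = median of untreated cell wells with 0.1% DMSO on each plate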). Particulars: HUVEC proliferation, CellTiter-Glo luminescence, 72 h; at 10 µM; stronger effect = lower value. Put shortly:
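Test system: primary human umbilical vein endothelial cells; medium: endothelial basal medium with 2% FBS plus growth supplements; dosing: 10 µM compound only; times: 72 h treatment at 37 °C; signal: CTG luminescence; read-out: % viability relative to median vehicle-well signal on each plate; control set: vehicle and MePR control wells; plate: 384-well, collagen-coated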
Background: ATP-based viability assays read luminescence as a measure of living cells.

The nature of experiment [2]: H69AR cell proliferation blockers – human, duplicate replicates, primary screen (AID 580;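 active = viability at or under a set limit in both replicates, limit being median viability minus 3 SD, cut at about 48% in these data, passing the limit was not always enough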;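 also: 100% = mean luminescence of untreated wells and 0% = no signal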). Particulars: H69AR lung tumor cells viability, ATP luminescence, 72 h; at 10 µM; stronger effect = lower value.
Experiment [3] can be described thus: MRP1 drug-resistance reversers in H69AR cells – cell-based, doxorubicin co-treatment, pilot screen (AID 601;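 active = viability loss from added drug above about 55%, and viability with drug at most 40%, in both replicates, limit read from the data, passing the limit was not always enough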). As to conditions: CellTiter-Glo, 72 h, at 10 µM; for differential viability (reversal): stronger effect = higher value.
Experiment [4] in a line: yeast transport mutant growth inhibition pilot in 384-well plates, post-Golgi transport modulator project (AID 636). Particulars: absorbance 615 nm, about 18 h, stronger effect = higher value.
Experiment [5] in a line: growth suppression of yeast trafficking mutant, preliminary HTS, modulators of trafficking downstream of Golgi apparatus project, 1536-format plate, OD 615 nm (AID 637; in the data active = inhibition above about 30%). As to conditions: yeast transport mutant growth, absorbance 615 nm, 18 h; stronger effect = higher value.
The mark [6] stands for this setting: H69AR cells + 2 uM doxorubicin, measured here: viability with 2 uM doxorubicin, stronger effect = lower value.
Setting [7] is: H69AR cells, compound alone cytotoxicity.

Calls of active or inactive are those of the source. Rule as the data show it, unless noted: active = inhibition above about 31%; inactive = the rest.

Usually viability stands for a read-out of living cells in per cent, often relative to untreated cells. One may read the inhibition as the relative decrease from the control value, in per cent. For `CCOc1ccccc1-n1c(SCC(=O)NC(C)CC)nnc1-c1ccoc1C` (stereo not given), the viability was 82.5% (inactive) in experiment [1], 88.7% (inactive) in experiment [2], 79.6% in experiment [3] (setting [6]) and 88.7% in experiment [3] (setting [7]). For the same molecule, the differential viability (reversal) in experiment [3] (H69AR cells + 2 uM doxorubicin) is 9.12% (inactive). The inhibition is -6% (inactive) in experiment [4] and -1.75% (inactive) in experiment [5].

As to `COC(=O)COc1ccc(C(=O)OC)cc1`, the viability in experiment [1] is 92.8% (inactive); in experiment [2], 108% (inactive); in experiment [3] (setting [6]), 97.4%; in experiment [3] (setting [7]) it was 108%. The differential viability (reversal) in experiment [3] (H69AR cells + 2 uM doxorubicin) was 10.4% (inactive). Further, the figures for the inhibition in experiment [4] and in experiment [5] were -1.84% (inactive) and -2.38% (inactive), respectively.

Regarding `CCn1c(C)nc2cc(C(=O)OC(C(F)(F)C(F)F)C(F)(F)C(F)F)ccc21`, the viability was 58.4% (inactive) in experiment [1], 79.2% (inactive) in experiment [2], 79.1% in experiment [3] (setting [6]) and 79.2% in experiment [3] (setting [7]). The differential viability (reversal) in experiment [3] (H69AR cells + 2 uM doxorubicin) is 0.115% (inactive). Besides, the figures for the inhibition in experiment [4] and in experiment [5] were -2.47% (inactive) and 3.97% (inactive), respectively.

As for `O=C1C2C3C=CC(C3)C2C(=O)N1CNc1ccc(O)cc1` (stereo not given), the viability in experiment [1] was 93.7% (inactive); in experiment [2], 90.7% (inactive); in experiment [3] (setting [6]), 102%; in experiment [3] (setting [7]) it was 90.7%. Moreover, the differential viability (reversal) in experiment [3] (H69AR cells + 2 uM doxorubicin) was -11.8% (inactive). In addition, the results for the inhibition in experiment [4] and in experiment [5] were 0.13% (inactive) and -4.6% (inactive), respectively.

Take `CCOC(=O)c1sc(NS(=O)(=O)c2ccc(NC(C)=O)cc2)nc1C`: the viability in experiment [1] was 112% (inactive); in experiment [2], 96% (inactive); in experiment [3] (setting [6]), 88.1%; in experiment [3] (setting [7]) it was 96%. For the same molecule, the differential viability (reversal) in experiment [3] (H69AR cells + 2 uM doxorubicin) is 7.92% (inactive). In addition, the figures for the inhibition in experiment [4] and in experiment [5] were -1.97% (inactive) and 2.22% (inactive), respectively.

On to `COc1ccc(-c2noc(CCC(=O)Nc3nc4ccccc4s3)n2)cc1`, for which the viability was 88.2% (inactive) in experiment [1], 88.1% (inactive) in experiment [2], 91.1% in experiment [3] (setting [6]) and 88.1% in experiment [3] (setting [7]). Moreover, the differential viability (reversal) in experiment [3] (H69AR cells + 2 uM doxorubicin) was -3.04% (inactive). Besides, the inhibition in experiment [4] was 2.21% (inactive); in experiment [5], 7.46% (inactive).

For the molecule `N#Cc1c(SCC(=O)N2CCOCC2)nsc1SCC(=O)N1CCOCC1`, the viability in experiment [1] is 97.7% (inactive); in experiment [2] it was 97.2% (inactive); in experiment [3] (setting [6]) it was 85.7%; in experiment [3] (setting [7]), 97.2%. For the same molecule, in experiment [3] (H69AR cells + 2 uM doxorubicin), the differential viability (reversal) is 11.5% (inactive). The inhibition in experiment [4] is -1.3% (inactive); in experiment [5], -3.02% (inactive).

On to `COC(=O)CSC1=C(C#N)C(c2ccccc2)CC(=O)N1` (stereo not given), for which the viability in experiment [1] was 71.7% (inactive); in experiment [2], 23.4% (active); in experiment [3] (setting [6]), 71.7%; in experiment [3] (setting [7]) it was 23.4%. In experiment [3] (H69AR cells + 2 uM doxorubicin), the differential viability (reversal) is -48.4% (inactive). Moreover, the values for the inhibition in experiment [4] and in experiment [5] were -6% (inactive) and 6.19% (inactive), respectively.

As for `CCOc1ccccc1C(=O)NCCCn1ccnc1`, the viability in experiment [1] is 95.3% (inactive); in experiment [2] it was 91.9% (inactive); in experiment [3] (setting [6]), 87.5%; in experiment [3] (setting [7]), 91.9%. For the same molecule, the differential viability (reversal) in experiment [3] (H69AR cells + 2 uM doxorubicin) is 4.38% (inactive). The inhibition in experiment [4] is -4.42% (inactive); in experiment [5] it was 2.7% (inactive).

Consider `CN=C(C)C1=C(O)C(C(=O)OC)C(C)(C)CC1=O` (stereo not given), for which the viability in experiment [1] was 108% (inactive); in experiment [2], 98.5% (inactive); in experiment [3] (setting [6]), 95.3%; in experiment [3] (setting [7]), 98.5%. The differential viability (reversal) in experiment [3] (H69AR cells + 2 uM doxorubicin) is 3.21% (inactive). Besides, the inhibition in experiment [4] was -1.43% (inactive); in experiment [5], 2.7% (inactive).

Consider `CC(C)CC(OC(=O)c1cccs1)C(=O)NCc1ccco1` (stereo not given), for which the viability in experiment [1] is 103% (inactive); in experiment [2], 80.6% (inactive); in experiment [3] (setting [6]), 81%; in experiment [3] (setting [7]), 80.6%. Also, the differential viability (reversal) in experiment [3] (H69AR cells + 2 uM doxorubicin) was -0.4% (inactive). Also, the inhibition in experiment [4] is -7.6% (inactive); in experiment [5], -4.13% (inactive).

In the case of `COc1cccc(Oc2ccc(N)cc2)c1`, the viability was 74.9% (inactive) in experiment [1], 74.8% (inactive) in experiment [2], 81.7% in experiment [3] (setting [6]) and 74.8% in experiment [3] (setting [7]). Also, the differential viability (reversal) in experiment [3] (H69AR cells + 2 uM doxorubicin) is -6.83% (inactive). Also, the results for the inhibition in experiment [4] and in experiment [5] were 0% (inactive) and -3.33% (inactive), respectively.

Regarding `CCOc1ccc(N(CC(=O)NCc2cccc(OC)c2)S(=O)(=O)c2c(C)noc2C)cc1`, the viability was 93.4% (inactive) in experiment [1], 91.2% (inactive) in experiment [2], 95.8% in experiment [3] (setting [6]) and 91.2% in experiment [3] (setting [7]). Also, the differential viability (reversal) in experiment [3] (H69AR cells + 2 uM doxorubicin) is -4.58% (inactive). Also, the inhibition in experiment [4] is 0.27% (inactive); in experiment [5], -2.86% (inactive).

Consider `COc1ccccc1NC(=O)N1c2ccc(F)cc2CCC1C` (stereo not given), for which the viability is 83.3% (inactive) in experiment [1], 99% (inactive) in experiment [2], 84% in experiment [3] (setting [6]) and 99% in experiment [3] (setting [7]). For the same molecule, in experiment [3] (H69AR cells + 2 uM doxorubicin), the differential viability (reversal) was 15% (inactive). Further, the inhibition in experiment [4] was -2.47% (inactive); in experiment [5], 3.02% (inactive).

On to `CSc1ccccc1NC(=O)c1noc2c1CCC2`, for which the viability is 77.8% (inactive) in experiment [1], 90.2% (inactive) in experiment [2], 88.5% in experiment [3] (setting [6]) and 90.2% in experiment [3] (setting [7]). The differential viability (reversal) in experiment [3] (H69AR cells + 2 uM doxorubicin) was 1.63% (inactive). Moreover, the inhibition is -3.38% (inactive) in experiment [4] and -3.49% (inactive) in experiment [5].

Take `CCOC(=O)c1ccc(NS(=O)(=O)c2ccc(SC)cc2)cc1`: the viability in experiment [1] is 99% (inactive); in experiment [2], 108% (inactive); in experiment [3] (setting [6]) it was 97.4%; in experiment [3] (setting [7]) it was 108%. The differential viability (reversal) in experiment [3] (H69AR cells + 2 uM doxorubicin) was 10.8% (inactive). Also, the inhibition was -7.11% (inactive) in experiment [4] and -3.81% (inactive) in experiment [5].

For the molecule `CCc1cc(-c2[nH]ncc2-c2ccc3c(c2)OCO3)c(O)cc1O`, the viability was 4.08% (active) in experiment [1], 23.3% (active) in experiment [2], 37.5% in experiment [3] (setting [6]) and 23.3% in experiment [3] (setting [7]). Further, the differential viability (reversal) in experiment [3] (H69AR cells + 2 uM doxorubicin) was -14.2% (inactive). The inhibition is 4.94% (inactive) in experiment [4] and 27.1% (inactive) in experiment [5].

In the case of `c1ccc(OCc2nc3ccccc3[nH]2)cc1`, the viability in experiment [1] was 85.4% (inactive); in experiment [2], 92.2% (inactive); in experiment [3] (setting [6]), 90.6%; in experiment [3] (setting [7]) it was 92.2%. In addition, the differential viability (reversal) in experiment [3] (H69AR cells + 2 uM doxorubicin) was 1.59% (inactive). Besides, the values for the inhibition in experiment [4] and in experiment [5] were -3.6% (inactive) and -4.13% (inactive), respectively.

On to `CCOC(=O)c1ccc(NC(=O)N2CCN(CCc3ccccc3)CC2)cc1`, for which the viability in experiment [1] is 91.7% (inactive); in experiment [2], 101% (inactive); in experiment [3] (setting [6]) it was 90.4%; in experiment [3] (setting [7]), 101%. The differential viability (reversal) in experiment [3] (H69AR cells + 2 uM doxorubicin) was 10.2% (inactive). Further, the inhibition in experiment [4] is -2.11% (inactive); in experiment [5], -0.32% (inactive).

Take `CCOc1ccccc1Nc1nc2ccccc2[nH]1`: the viability was 92.7% (inactive) in experiment [1], 94.2% (inactive) in experiment [2], 92.3% in experiment [3] (setting [6]) and 94.2% in experiment [3] (setting [7]). In experiment [3] (H69AR cells + 2 uM doxorubicin), the differential viability (reversal) was 1.97% (inactive). In addition, the inhibition was 0.91% (inactive) in experiment [4] and -6.03% (inactive) in experiment [5].
